One test concerns the target T1, Peregrin (Homo sapiens, UniProt P55201).
T1 sequence (P55201 whole entry): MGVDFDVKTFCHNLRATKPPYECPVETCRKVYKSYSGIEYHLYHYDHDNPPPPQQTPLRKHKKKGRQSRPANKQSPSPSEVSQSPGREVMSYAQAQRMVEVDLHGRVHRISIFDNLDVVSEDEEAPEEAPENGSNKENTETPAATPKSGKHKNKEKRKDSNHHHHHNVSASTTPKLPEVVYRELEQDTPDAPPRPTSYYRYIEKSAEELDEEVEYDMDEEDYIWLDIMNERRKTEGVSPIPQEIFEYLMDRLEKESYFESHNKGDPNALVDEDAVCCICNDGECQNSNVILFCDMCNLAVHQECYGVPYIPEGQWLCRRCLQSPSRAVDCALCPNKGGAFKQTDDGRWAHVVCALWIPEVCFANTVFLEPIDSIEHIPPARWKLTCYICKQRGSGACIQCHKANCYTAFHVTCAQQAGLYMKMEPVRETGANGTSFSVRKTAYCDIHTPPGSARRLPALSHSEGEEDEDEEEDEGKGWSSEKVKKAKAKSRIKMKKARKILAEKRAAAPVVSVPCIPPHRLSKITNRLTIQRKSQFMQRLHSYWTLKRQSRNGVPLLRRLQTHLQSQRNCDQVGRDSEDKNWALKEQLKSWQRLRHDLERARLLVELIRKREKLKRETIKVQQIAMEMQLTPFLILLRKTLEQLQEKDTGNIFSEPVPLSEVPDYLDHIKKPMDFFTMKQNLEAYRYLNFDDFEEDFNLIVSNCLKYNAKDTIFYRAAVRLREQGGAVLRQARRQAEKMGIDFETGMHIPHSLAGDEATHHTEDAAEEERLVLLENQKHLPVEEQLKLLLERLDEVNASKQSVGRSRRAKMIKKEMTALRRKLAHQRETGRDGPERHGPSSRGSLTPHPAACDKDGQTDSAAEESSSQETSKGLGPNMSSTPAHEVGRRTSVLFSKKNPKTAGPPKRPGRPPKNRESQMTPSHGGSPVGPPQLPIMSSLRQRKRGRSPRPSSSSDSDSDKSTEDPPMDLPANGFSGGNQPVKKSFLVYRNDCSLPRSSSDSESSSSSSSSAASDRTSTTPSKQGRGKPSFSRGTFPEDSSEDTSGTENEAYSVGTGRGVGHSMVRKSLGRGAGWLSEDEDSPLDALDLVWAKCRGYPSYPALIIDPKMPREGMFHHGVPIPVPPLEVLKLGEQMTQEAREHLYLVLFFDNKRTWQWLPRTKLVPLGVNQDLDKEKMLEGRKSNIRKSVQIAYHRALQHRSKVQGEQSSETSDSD
The test is described as follows: Displacement of biotinylated JQ1 analog from recombinant His-tagged BRPF1 (unknown origin) incubated for 10 mins by TR-FRET assay. Summed up:
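Bromodomain, then biotinylated ligand, each added with 10 min incubation. Anti-His europium (0.2 nM) plus streptavidin-APC followed for 40 min. 10-point titrations in duplicate, at least 2 independent runs.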

Test [1] concerns T2, Chromatin remodeling regulator CECR2 (Homo sapiens), Q9BXF3 [Y520I].
T2 sequence (whole entry): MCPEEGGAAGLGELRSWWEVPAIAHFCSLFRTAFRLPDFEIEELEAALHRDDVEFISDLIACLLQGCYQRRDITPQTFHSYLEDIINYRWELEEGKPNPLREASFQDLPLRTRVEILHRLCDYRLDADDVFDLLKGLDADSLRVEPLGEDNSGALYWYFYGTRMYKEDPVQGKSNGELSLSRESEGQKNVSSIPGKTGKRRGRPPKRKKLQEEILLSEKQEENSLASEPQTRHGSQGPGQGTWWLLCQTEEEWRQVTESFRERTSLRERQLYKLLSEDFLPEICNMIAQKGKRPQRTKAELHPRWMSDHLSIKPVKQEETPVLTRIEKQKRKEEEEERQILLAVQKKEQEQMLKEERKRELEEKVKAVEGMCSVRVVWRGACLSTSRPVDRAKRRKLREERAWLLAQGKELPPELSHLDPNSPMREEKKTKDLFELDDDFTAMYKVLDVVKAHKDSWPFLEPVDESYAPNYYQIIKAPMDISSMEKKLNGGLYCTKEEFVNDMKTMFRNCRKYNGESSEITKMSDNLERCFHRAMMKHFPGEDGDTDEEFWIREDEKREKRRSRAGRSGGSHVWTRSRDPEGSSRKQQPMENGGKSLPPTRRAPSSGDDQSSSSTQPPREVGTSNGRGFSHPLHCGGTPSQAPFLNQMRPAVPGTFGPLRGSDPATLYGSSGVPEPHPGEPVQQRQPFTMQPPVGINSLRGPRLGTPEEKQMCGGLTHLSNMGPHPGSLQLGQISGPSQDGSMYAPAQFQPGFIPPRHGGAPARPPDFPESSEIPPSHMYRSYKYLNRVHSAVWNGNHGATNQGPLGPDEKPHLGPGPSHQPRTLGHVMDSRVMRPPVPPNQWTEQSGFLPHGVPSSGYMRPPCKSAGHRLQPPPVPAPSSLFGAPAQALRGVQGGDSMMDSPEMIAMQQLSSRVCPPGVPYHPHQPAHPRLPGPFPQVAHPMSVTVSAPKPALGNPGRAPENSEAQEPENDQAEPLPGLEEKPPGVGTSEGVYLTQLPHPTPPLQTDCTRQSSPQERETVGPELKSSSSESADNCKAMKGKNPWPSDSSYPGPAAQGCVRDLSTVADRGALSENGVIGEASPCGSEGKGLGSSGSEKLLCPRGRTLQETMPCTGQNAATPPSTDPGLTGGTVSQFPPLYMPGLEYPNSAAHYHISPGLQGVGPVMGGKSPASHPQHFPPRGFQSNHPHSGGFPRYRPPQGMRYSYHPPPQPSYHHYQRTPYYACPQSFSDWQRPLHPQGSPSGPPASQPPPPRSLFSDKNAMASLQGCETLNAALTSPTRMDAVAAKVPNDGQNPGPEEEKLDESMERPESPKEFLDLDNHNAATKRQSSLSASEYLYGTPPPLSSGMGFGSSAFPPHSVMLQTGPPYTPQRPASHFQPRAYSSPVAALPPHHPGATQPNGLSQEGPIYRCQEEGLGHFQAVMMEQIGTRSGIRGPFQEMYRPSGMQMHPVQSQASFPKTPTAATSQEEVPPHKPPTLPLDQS
Briefly: Binding affinity to CECR2 Y520I mutant (unknown origin) assessed as change in melting temperature at 10 uM by SYPRO red dye based differential scanning fluorimetry. In short, it runs like this: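 Differential scanning fluorimetry: aggregate removed by centrifugation, then bromodomain at 4 µM final with 10X SYPRO Red, 10 µM compound and 0.2% DMSO in 20 mM HEPES pH 7.7, 100 mM NaCl. Heated 25 to 95 °C, fluorescence read at 1 °C steps. Apparent Tm taken from melt curves; mean of at least five wells for CECR2.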
In general terms: DSF heats the sample and reads unfolding from a dye or from intrinsic fluorescence.

In test [2] the target is Histone acetyltransferase p300 (Homo sapiens, UniProt Q09472). The test is described as follows: Binding affinity to human partial length EP300 expressed in bacterial expression system by BROMOscan assay.

Structures are written as SMILES.

The IC50 is the concentration at which inhibition is half-maximal. What is called ΔTm is the shift of the melting midpoint relative to a reference. The Kd is the equilibrium constant for the complex coming apart. A lower Kd goes with higher affinity.

Histone acetyltransferase p300, sequence (Q09472 whole entry): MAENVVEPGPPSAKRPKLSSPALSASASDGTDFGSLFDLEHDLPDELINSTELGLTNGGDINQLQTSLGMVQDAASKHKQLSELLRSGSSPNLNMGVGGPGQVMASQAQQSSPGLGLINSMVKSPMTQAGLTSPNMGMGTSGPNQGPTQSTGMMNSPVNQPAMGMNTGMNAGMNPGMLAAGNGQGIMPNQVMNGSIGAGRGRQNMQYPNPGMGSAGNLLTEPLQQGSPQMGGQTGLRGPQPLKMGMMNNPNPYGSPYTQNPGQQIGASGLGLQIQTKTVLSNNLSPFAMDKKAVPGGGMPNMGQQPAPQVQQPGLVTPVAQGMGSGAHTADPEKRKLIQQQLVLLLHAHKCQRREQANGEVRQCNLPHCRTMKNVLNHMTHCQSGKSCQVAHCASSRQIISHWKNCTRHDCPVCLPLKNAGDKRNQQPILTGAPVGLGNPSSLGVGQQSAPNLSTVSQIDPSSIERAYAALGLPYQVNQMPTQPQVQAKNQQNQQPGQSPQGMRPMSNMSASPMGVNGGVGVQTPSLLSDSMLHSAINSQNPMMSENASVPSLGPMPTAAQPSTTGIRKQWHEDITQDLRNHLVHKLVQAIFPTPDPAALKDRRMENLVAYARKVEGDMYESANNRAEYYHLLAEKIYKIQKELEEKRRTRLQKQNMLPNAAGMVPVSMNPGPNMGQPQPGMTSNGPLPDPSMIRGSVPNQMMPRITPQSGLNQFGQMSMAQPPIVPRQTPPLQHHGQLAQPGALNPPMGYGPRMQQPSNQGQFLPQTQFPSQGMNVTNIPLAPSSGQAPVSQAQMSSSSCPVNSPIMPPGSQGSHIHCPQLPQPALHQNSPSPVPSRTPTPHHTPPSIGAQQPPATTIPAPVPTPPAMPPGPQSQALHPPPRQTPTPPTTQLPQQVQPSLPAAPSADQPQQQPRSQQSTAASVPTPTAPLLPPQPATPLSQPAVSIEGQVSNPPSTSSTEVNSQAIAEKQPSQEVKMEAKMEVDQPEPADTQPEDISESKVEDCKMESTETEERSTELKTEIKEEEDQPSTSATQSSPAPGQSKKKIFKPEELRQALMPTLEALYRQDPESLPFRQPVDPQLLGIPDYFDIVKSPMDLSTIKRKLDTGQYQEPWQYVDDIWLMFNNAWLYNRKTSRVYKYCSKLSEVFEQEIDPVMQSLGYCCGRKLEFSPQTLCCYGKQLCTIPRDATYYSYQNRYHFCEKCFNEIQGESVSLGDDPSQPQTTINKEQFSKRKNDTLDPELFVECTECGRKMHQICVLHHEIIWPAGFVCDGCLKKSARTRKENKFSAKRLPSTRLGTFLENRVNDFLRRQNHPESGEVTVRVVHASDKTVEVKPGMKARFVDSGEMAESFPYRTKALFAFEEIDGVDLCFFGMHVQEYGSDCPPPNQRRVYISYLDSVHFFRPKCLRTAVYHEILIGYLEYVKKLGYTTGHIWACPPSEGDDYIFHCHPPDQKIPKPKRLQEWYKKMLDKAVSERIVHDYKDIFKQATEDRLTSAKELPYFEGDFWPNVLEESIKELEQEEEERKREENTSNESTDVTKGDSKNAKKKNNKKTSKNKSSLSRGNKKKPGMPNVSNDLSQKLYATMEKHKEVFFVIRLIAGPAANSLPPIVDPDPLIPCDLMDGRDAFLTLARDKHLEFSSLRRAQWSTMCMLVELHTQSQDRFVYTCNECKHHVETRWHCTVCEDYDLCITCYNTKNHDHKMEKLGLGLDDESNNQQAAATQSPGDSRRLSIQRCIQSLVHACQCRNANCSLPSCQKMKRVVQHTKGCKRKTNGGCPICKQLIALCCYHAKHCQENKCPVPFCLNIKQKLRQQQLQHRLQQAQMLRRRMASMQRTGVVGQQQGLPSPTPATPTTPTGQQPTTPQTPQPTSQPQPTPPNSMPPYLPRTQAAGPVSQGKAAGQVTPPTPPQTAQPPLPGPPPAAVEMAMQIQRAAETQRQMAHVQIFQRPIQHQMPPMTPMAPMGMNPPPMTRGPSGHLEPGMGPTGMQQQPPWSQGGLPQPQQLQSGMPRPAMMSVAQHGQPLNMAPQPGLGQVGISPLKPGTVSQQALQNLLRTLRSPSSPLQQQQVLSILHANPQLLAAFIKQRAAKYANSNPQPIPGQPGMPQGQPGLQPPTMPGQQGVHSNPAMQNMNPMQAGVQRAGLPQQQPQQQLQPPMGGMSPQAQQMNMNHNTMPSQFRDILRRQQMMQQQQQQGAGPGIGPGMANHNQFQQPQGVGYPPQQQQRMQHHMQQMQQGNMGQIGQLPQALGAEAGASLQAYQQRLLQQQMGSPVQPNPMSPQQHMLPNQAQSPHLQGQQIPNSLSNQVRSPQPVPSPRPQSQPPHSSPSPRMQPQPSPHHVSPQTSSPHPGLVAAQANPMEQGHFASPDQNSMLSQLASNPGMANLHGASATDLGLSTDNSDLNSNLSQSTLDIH

As for `CN(C)C(=O)c1cccc(-c2cn(C)c(=O)c3[nH]ccc23)c1`, the IC50 on Peregrin turned out to be 1500 nM. In addition, the ΔTm in test [1] was found to be 3 °C. Moreover, in test [2], the dissociation constant Kd was 270 nM.

As to `C=CCn1cc(-c2cccc(C(=O)N(C)C)c2)c2cc[nH]c2c1=O`, the IC50 on Peregrin is over 20000 nM. In addition, the ΔTm in test [1] was -1 °C.

For the origin of these results see ChEMBL document CHEMBL4425103, “Diving into the Water: Inducible Binding Conformations for BRD4, TAF1(2), BRD9, and CECR2 Bromodomains” (J Med Chem, 2016).
